Test results taken from PMC2628580 (Chemistry & biology, 2008).
“Also recorded” adds a separate entry of the source.

Legend:
rat OR-I7 [1] = target: T1, rat OR-I7 (Rattus norvegicus, UniProt P23270); assay type: cell-based; conditions: for potency compared with n-alkanals (in words): activation dose-response curves; for activation of OR-I7 (in words): dose-response by calcium imaging; for maximal efficacy relative to 10 μM 1: mean ± SEM; for OR-I7 response at 30 μM (in words): calcium imaging trace of a GFP+ OSN
T1 sequence (P23270 1-327): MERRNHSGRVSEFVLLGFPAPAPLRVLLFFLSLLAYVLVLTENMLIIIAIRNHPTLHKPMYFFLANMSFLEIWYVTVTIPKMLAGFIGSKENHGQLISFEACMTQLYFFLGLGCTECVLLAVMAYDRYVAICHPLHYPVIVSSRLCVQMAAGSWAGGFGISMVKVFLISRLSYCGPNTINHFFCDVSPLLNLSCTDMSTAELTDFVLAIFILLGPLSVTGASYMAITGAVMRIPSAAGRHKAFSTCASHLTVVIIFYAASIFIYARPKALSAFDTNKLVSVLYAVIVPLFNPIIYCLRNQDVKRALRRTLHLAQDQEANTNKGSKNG
In short: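 Dissociated olfactory neurons from male Sprague-Dawley rats (6-7 wk) infected with adenovirus encoding OR-I7 plus separate GFP. GFP+ cells were fura-2AM loaded for 45 min at room temperature and imaged at 380/510 nm every 4 s. The compound came from 0.5M DMSO stock with DMSO-matched dilutions, given as 4 s pulses 3.25 min apart. Each movie was flanked by 10 μM normalizing stimuli and ΔF/F normalized to the trend line. Hill fit used ≥3 cells per point; EC50 ± SD.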

rat OSNs = assay: Panel screening of 1190 viable rat OSNs by calcium imaging; assay type: cell-based; conditions: 30 μM, 1190 tested rat OSNs
In short: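 Whole olfactory epithelium from uninfected rats was dissociated (collagenase, dispase), plated on concanavalin A coverslips and kept at 32 °C. Cells were loaded with fura-2AM and imaged at room temperature. Each test compound was given individually at 30 μM in random order, 5 min apart, with a DMSO vehicle application. 10 μM forskolin came last for normalization and viability. Responding cells were counted among 1190 tested.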

rat OR-I7 [2] = target: T1, rat OR-I7; assay: Antagonism of octanal; assay type: cell-based; conditions: against saturating 10 μM C8
In short: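 GFP+ OR-I7-expressing rat olfactory neurons were imaged with fura-2 at room temperature under continuous Ringer perfusion at pH 7.4. The test compound at various concentrations was co-applied with 10 μM octanal. The response was normalized to a trend line between flanking stimuli. An antagonist had to give under 90% of the octanal-alone response. Ratios are mean ± SEM. Inhibition curves were Hill-fitted, with at least three cells per point and IC50 ± SD.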

OR-I7 = conditions: vapor phase; ref Araneda et al., 2000; Zhao et al., 1998; cited from earlier work

O=CCCCCC1CC1 [Compound 2]
potency compared with n-alkanals (in words) (rat OR-I7 [1]): more potent than C8
fold more potent than C7 (rat OR-I7 [1]; compound 2 vs C7, identical extended length): 40 fold
activation of OR-I7 (in words) (rat OR-I7 [1]): strongly activated
maximal efficacy relative to 10 μM 1 (rat OR-I7 [1]): 0.99 ± 0.02

O=CCCCC1CCC1 [Compound 3]
OR-I7 response at 30 μM (in words) (rat OR-I7 [1]): near saturating level
potency compared with n-alkanals (in words) (rat OR-I7 [1]): more potent than both
activation of OR-I7 (in words) (rat OR-I7 [1]): strongly activated
maximal efficacy relative to 10 μM 1 (rat OR-I7 [1]): 1.06 ± 0.1
difference in activity between compound 4 and compound 3 (rat OR-I7 [1]; ratio of EC50, compound 3 vs compound 4): 163 fold

O=CCCC1CCCC1 [Compound 4]
OR-I7 response at 30 μM (in words) (rat OR-I7 [1]): unresponsive
activation of OR-I7 (in words) (rat OR-I7 [1]): weakly or not at all; also recorded: marginally active

O=CCC1CCCCC1 [Compound 5]
activation of OR-I7 (in words) (rat OR-I7 [1]): weakly or not at all; also recorded: inactive; also recorded: no substantial activity
percentage of OSNs activated (rat OSNs): 3.4%

O=CC1CCCCCC1 [Compound 6]
activation of OR-I7 (in words) (rat OR-I7 [1]): weakly or not at all; also recorded: inactive
antagonism of C8 activation of OR-I7 (in words) (rat OR-I7 [2]): antagonize C8 activity
percentage of OSNs activated (rat OSNs): 3.6%

CCC1CCC(CC=O)CC1 (stereo not shown) [Compound 11]
potency compared with n-alkanals (in words) (rat OR-I7 [1]): more active than C8
maximal efficacy relative to 10 μM octanal (rat OR-I7 [1]; cis/trans mixture): 1.07 ± 0.05

CCCC=O [Compound C4, reference compound]
activation of OR-I7 (in words) (rat OR-I7 [1]): inactive; also recorded: neither type of activity
antagonism of C8 activation of OR-I7 (in words) (rat OR-I7 [2]): failure of C4 (3.9Å) to antagonize C8 activation; also recorded: neither type of activity

CCCCC=O [Compound C5, reference compound]
activation of OR-I7 (in words) (rat OR-I7 [1]): inactive

CCCCCC=O [Compound C6, reference compound]
activation of OR-I7 (in words) (rat OR-I7 [1]): marginally active
activation of OR-I7 by EOG (in words) (OR-I7): no activation

CCCCCCC=O [Compound C7, reference compound]
increase in activity in the step from C6 to C7 (rat OR-I7 [1]; C7 vs C6, calcium imaging): 145 fold
maximal efficacy relative to 10 μM 1 (rat OR-I7 [1]): 0.86 ± 0.07
activation of OR-I7 by EOG (in words) (OR-I7): activation

CCCCCCCC=O [Compound C8, octanal, reference compound]
maximal efficacy relative to 10 μM 1 (rat OR-I7 [1]): 0.89 ± 0.02
percentage of OSNs activated (rat OSNs): 5.9%
